Experimental data: the RNAGym collection of RNA variant scans (doi:10.1126/science.aae0568)
Variants at the floor of the assay were thinned out.

B1: tRNA (parent)
chain: GUUCCGUUGGCGUAAUGGUAACGCGUCUCCCUCCUAAGGAGAAGACUGCGGGUUCGAGUCCCGUACGGAACG

Variants of: B1
Assay: yeast fitness relative to wild type (ratio to wild type); higher = fitter; tRNA-Arg(CCU), competitive growth, 37 C, YPD
Method in brief: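 For this measurement, the tRNA-Arg(CCU) gene was varied by chemical synthesis at a 3% per-site mutation rate across 69 sites, and each variant was placed at the native genomic locus in Saccharomyces cerevisiae. The pooled strains went through a 24-hour competition in YPD at 37°C in six parallel replicates, with amplicons from start and end populations read by 100-nucleotide paired-end sequencing. Darwinian fitness relative to wild type followed from the change in each genotype's frequency. Genotypes needed ≥ 100 starting reads, and estimates < 0.5 were set to 0.5.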

| Variant | yeast fitness |
| --- | --- |
| GUUCCGUUGGCGUAAUGGUAACGCGUCUCGCUCCUAAGGAGAAGACUGCGGCUUCGAGUCCUGUACGGAACG [C30G G52C C62U] | ≤ 0.5 |
| GUUCCGUUGGCGUAAUGGUAACGCGUCUCGCUCCUAAGGAGAAGACUGCGGGCUCGAGUCCCGUACGGAACG [C30G U53C] | 0.632 |
| GUUCCGUUGGCGUAAUGGUAACGCGUCUCGCCCCUAAGGAGAAGACUGCCGGUUCGAGCCCCGUACGGAACG [C30G U32C G50C U59C] | ≤ 0.5 |
| GUUCCGUUGGCGUAAUGGUAACGCGUCUCGCUCCUAAGGAGAAGACUGCGGCUUCGAGUCCCGUACAGAACG [C30G G52C G67A] | ≤ 0.5 |
| GUUCCGUUGGCGUAAUGGUAACGCGUCUCGCUCCAAAGGAGAAGACUGCGCGUUCGAGUCCCGUACGGAACG [C30G U35A G51C] | 0.628 |
| GUUCCGUUGGCGUAAUGGUAACGCGUCUCGCUCCUAAGGAGAAGACUGUGGGUUCGAGUCCCGAACGGAACG [C30G C49U U64A] | 0.702 |
| GUUCCGUUGGCGUAAUGGUAACGCGUCUCGCUCCUAAGGAGAAGACUGCGGGUUCGAGCCCCGUACGGAACG [C30G U59C] | 0.537 |
| GUUCCGUUGGCGUAAUGGUAACGCGUCUCGCUCCUAAGGAGAAGACUGCGGGUUCGAGACCCGUACGGAACG [C30G U59A] | 0.595 |
| GUUCCGUUGGCGUAAUGGUAACGCGUCUCGCUCCUAAGGAGAAGACUGUGGGUUCGAGUCCCGUACCGAACG [C30G C49U G67C] | ≤ 0.5 |
| GUUCCGUUGGCGUAAUGGUAACGCGUCUCGCUCCUAAGGAGAAGACUGCGGGUUCGAGUCCUGUACGGAACG [C30G C62U] | 0.643 |
| GUUCCGUUGGCGUAAUGGUAACGCGUCUCGCUCCUAAGGAGAACACUGCGCGUUCGAGUCCCGUACGGAACG [C30G G44C G51C] | 0.549 |
| GUUCCGUUGGCGUAAUGGUAACGCGUCUCGCUCCUAAGGAGAAGACGGCGGGUUCGAGUCCCGUACGGAACG [C30G U47G] | ≤ 0.5 |
| GUUCCGUUGGCGUAAUGGUAACGCGUCUCGCUCCUAAGGAGAAGACUGCGGGGUCGAGUCCCAUACGGAACG [C30G U53G G63A] | ≤ 0.5 |
| GUUCCGUUGGCGUAAUGGUAACGCGUCUCGCUCCUAAGGAGAAGACUGCGGGUUCGAGUUCGGUAAGGAACG [C30G C60U C62G C66A] | 0.695 |
| GUUCCGUUGGCGUAAUGGUAACGCGUCUCGCUCCUAAGGAGAAGACUGAGGGUGCGAGUCCCGUGCGGAACG [C30G C49A U54G A65G] | ≤ 0.5 |
| GUUCCGUUGGCGUAAUGGUAACGCGUCUCGCUCCUAAGGAAAAGCCUGCGGGUUCGAGUCCCGAACGGAACG [C30G G41A A45C U64A] | 0.579 |
| GUUCCGUUGGCGUAAUGGUAACGCGUCUCGCUCCAAAGGAGAAGAUUGCGAGUUCAAGUCCCGUACGGAACG [C30G U35A C46U G51A G56A] | ≤ 0.5 |
| GUUCCGUUGGCGUAAUGGUAACGCGUCUCGCUCCUAAGGAGAAGACUGCGGGUUCGAGCCCCGUUCGGAACG [C30G U59C A65U] | 0.528 |
| GUUCCGUUGGCGUAAUGGUAACGCGUCUCUCUCCUCAGGAGAAGACUGCGGGUUCGAGUCCCGUACUGAACG [C30U A36C G67U] | 0.639 |

| Variant | yeast fitness |
| --- | --- |
| GUUCCGUUGGCGUAAUGGUAACGCGUCUCGCUCCUAAGGAGAAGACUGCGGGUUCGAGUCCCAUACGGAUCG [C30G G63A A70U] | ≤ 0.5 |
| GUUCCGUUGGCGUAAUGGUAACGCGUCUCGCUCCUAAGGAGAAGACUGAGGGCUCGAGUCCCGUAGGGAACG [C30G C49A U53C C66G] | 0.513 |
| GUUCCGUUGGCGUAAUGGUAACGCGUCUCGCUCCUAAGGAAAAGCCUGCGGGUUCGAGUCCCGUACGGAACG [C30G G41A A45C] | ≤ 0.5 |
| GUUCCGUUGGCGUAAUGGUAACGCGUCUCGCUCCUAAGCAGAAAACUGCGGGUUCGAGUCCCGUACGGAACG [C30G G39C G44A] | ≤ 0.5 |
| GUUCCGUUGGCGUAAUGGUAACGCGUCUCGCGCCUAAGGAGAAGACUGCGGGUUGGAGUCCCGUACGGAACG [C30G U32G C55G] | ≤ 0.5 |
| GUUCCGUUGGCGUAAUGGUAACGCGUCUCGCUCCUAAGGAGAAGACUGCGGCUUCGAGUCCCGUACGGCACG [C30G G52C A69C] | ≤ 0.5 |
| GUUCCGUUGGCGUAAUGGUAACGCGUCUCGCUCCUAAGGAGAAGACUGCGGGUUCGAAUCCCGUACGGAACG [C30G G58A] | 0.678 |
| GUUCCGUUGGCGUAAUGGUAACGCGUCUCGCUCCUAAGAAGAAGACUGCGGGUUCGAUUCCAGUACGGAACG [C30G G39A G58U C62A] | ≤ 0.5 |
| GUUCCGUUGGCGUAAUGGUAACGCGUCUCGCUCCUAAGGAGAAGACUGUGGGUUCGAGUCCCGUACGGAACG [C30G C49U] | 0.643 |
| GUUCCGUUGGCGUAAUGGUAACGCGUCUCGCUCCUAAGGAGAAGACUGAGGGUUCGAGUCCCGUACGGAACG [C30G C49A] | ≤ 0.5 |
| GUUCCGUUGGCGUAAUGGUAACGCGUCUCGCCCCUAAGGAGAAGACUGCCGGUUCGAGUCCCGUACGGAACG [C30G U32C G50C] | ≤ 0.5 |
| GUUCCGUUGGCGUAAUGGUAACGCGUCUCGCUCCUAAGGAGAAGACUGCGGGUUGGCGCCCCGUACGGAACG [C30G C55G A57C U59C] | ≤ 0.5 |
| GUUCCGUUGGCGUAAUGGUAACGCGUCUCGCUCCUAAGGAGAAGACUGCGCGUUCGAGUCCCGUACGGAACG [C30G G51C] | ≤ 0.5 |
| GUUCCGUUGGCGUAAUGGUAACGCGUCUCGCUCCUAAGGAGAAGACUGCGAGUUCGAGUCCCGUACGGAACG [C30G G51A] | 0.566 |
| GUUCCGUUGGCGUAAUGGUAACGCGUCUCGCUCCUAAGGAGAAGACUGCGGGUUCGAAUCCCGUACGAAACG [C30G G58A G68A] | 0.705 |
| GUUCCGUUGGCGUAAUGGUAACGCGUCUCGCUCCUAAGGACAAGACUGCGGGUUCGAGUCCCGUACGGAACG [C30G G41C] | 0.616 |
| GUUCCGUUGGCGUAAUGGUAACGCGUCUCGCUCCUAAGGAAAAGACUGCGGGUUCGAGUCCCGUACGGAACG [C30G G41A] | 0.568 |
| GUUCCGUUGGCGUAAUGGUAACGCGUCUCUCUCCUCAGGAGAAGACUGCGGAUUGGAGUCCCGUACGGAACG [C30U A36C G52A C55G] | ≤ 0.5 |
| GUUCCGUUGGCGUAAUGGUAACGCGUCUCGCUCCUAAGGAAAAGACUGCGGGUUCGAGUCCCGUAUGGAACG [C30G G41A C66U] | ≤ 0.5 |
